Laboratory results published in ChEMBL document CHEMBL5058577, “EUbOPEN Chemogenomics Library 2 (Multiplex)” (2022).

Tested on: Fibroblast
Experiment: Multiplex assay against human fibroblast
Format: toxicity, cell-based
How it was run: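 Cells were classed with CellPathfinder machine-learning gating, first as Hoechst high-intensity objects or normal cells, then (normal cells) as healthy, pyknosed or fragmented nuclei, and finally (pyknosed cells) as mitotic or apoptotic. Staining of live cells at seeding used Hoechst33342, BioTracker Green Microtubule Cytoskeleton Dye, MitoTracker Red and Annexin V Alexa Fluor 680, with imaging on a CQ1 microscope at 37°C and 5% CO2 after compound addition. Tubulin, mitochondrial-mass and membrane-permeability phenotypes are per cents of healthy-nucleus cells.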

[1] = 12 h, 1 µM, compound concentration 1 uM, replicate 1
[2] = 12 h, 1 µM, compound concentration 1 uM, replicate 2
[3] = 12 h, 10 µM, compound concentration 10 uM, replicate 1
[4] = 12 h, 10 µM, compound concentration 10 uM, replicate 2
[5] = 24 h, 1 µM, compound concentration 1 uM, replicate 1
[6] = 24 h, 1 µM, compound concentration 1 uM, replicate 2
[7] = 24 h, 10 µM, compound concentration 10 uM, replicate 1
[8] = 24 h, 10 µM, compound concentration 10 uM, replicate 2
[9] = 48 h, 1 µM, compound concentration 1 uM, replicate 1
[10] = 48 h, 1 µM, compound concentration 1 uM, replicate 2
[11] = 48 h, 10 µM, compound concentration 10 uM, replicate 1
[12] = 48 h, 10 µM, compound concentration 10 uM, replicate 2

SMILES: Nc1nc(-c2ccco2)c2cnn(Cc3ccccc3F)c2n1
- Population Apoptotic (%) [1]: 50%
- Population Fragmented Nuclei (%) [1]: 10%
- Population Healthy Nuclei (%) [1]: 78%
- Population Hoechst High Intensity Objects (%) [1]: 0%
- Population Membrane Permeable-Phenotype (%) [1]: 1%
- Population Mitochondria Different-Phenotype (%) [1]: 2%
- Population Mitotic Cells (%) [1]: 50%
- Population Normal (%) [1]: 99%
- Population Pyknosed Nuclei (%) [1]: 11%
- Population Tubulin-Different-Phenotype (%) [1]: 26%
- Total Cell Count [1]: 189
- Population Apoptotic (%) [2]: 45%
- Population Fragmented Nuclei (%) [2]: 31%
- Population Healthy Nuclei (%) [2]: 50%
- Population Hoechst High Intensity Objects (%) [2]: 6%
- Population Membrane Permeable-Phenotype (%) [2]: 2%
- Population Mitochondria Different-Phenotype (%) [2]: 5%
- Population Mitotic Cells (%) [2]: 54%
- Population Normal (%) [2]: 93%
- Population Pyknosed Nuclei (%) [2]: 17%
- Population Tubulin-Different-Phenotype (%) [2]: 42%
- Total Cell Count [2]: 144
- Population Apoptotic (%) [3]: 54%
- Population Fragmented Nuclei (%) [3]: 16%
- Population Healthy Nuclei (%) [3]: 61%
- Population Hoechst High Intensity Objects (%) [3]: 8%
- Population Membrane Permeable-Phenotype (%) [3]: 0%
- Population Mitochondria Different-Phenotype (%) [3]: 7%
- Population Mitotic Cells (%) [3]: 45%
- Population Normal (%) [3]: 91%
- Population Pyknosed Nuclei (%) [3]: 21%
- Population Tubulin-Different-Phenotype (%) [3]: 38%
- Total Cell Count [3]: 123
- Population Apoptotic (%) [4]: 47%
- Population Fragmented Nuclei (%) [4]: 39%
- Population Healthy Nuclei (%) [4]: 44%
- Population Hoechst High Intensity Objects (%) [4]: 10%
- Population Membrane Permeable-Phenotype (%) [4]: 5%
- Population Mitochondria Different-Phenotype (%) [4]: 13%
- Population Mitotic Cells (%) [4]: 52%
- Population Normal (%) [4]: 89%
- Population Pyknosed Nuclei (%) [4]: 16%
- Population Tubulin-Different-Phenotype (%) [4]: 51%
- Total Cell Count [4]: 147
- Population Apoptotic (%) [5]: 50%
- Population Fragmented Nuclei (%) [5]: 9%
- Population Healthy Nuclei (%) [5]: 82%
- Population Hoechst High Intensity Objects (%) [5]: 0%
- Population Membrane Permeable-Phenotype (%) [5]: 0%
- Population Mitochondria Different-Phenotype (%) [5]: 2%
- Population Mitotic Cells (%) [5]: 50%
- Population Normal (%) [5]: 100%
- Population Pyknosed Nuclei (%) [5]: 7%
- Population Tubulin-Different-Phenotype (%) [5]: 24%
- Total Cell Count [5]: 180
- Population Apoptotic (%) [6]: 56%
- Population Fragmented Nuclei (%) [6]: 29%
- Population Healthy Nuclei (%) [6]: 53%
- Population Hoechst High Intensity Objects (%) [6]: 6%
- Population Membrane Permeable-Phenotype (%) [6]: 4%
- Population Mitochondria Different-Phenotype (%) [6]: 5%
- Population Mitotic Cells (%) [6]: 43%
- Population Normal (%) [6]: 93%
- Population Pyknosed Nuclei (%) [6]: 17%
- Population Tubulin-Different-Phenotype (%) [6]: 37%
- Total Cell Count [6]: 139
- Population Apoptotic (%) [7]: 70%
- Population Fragmented Nuclei (%) [7]: 19%
- Population Healthy Nuclei (%) [7]: 66%
- Population Hoechst High Intensity Objects (%) [7]: 6%
- Population Membrane Permeable-Phenotype (%) [7]: 1%
- Population Mitochondria Different-Phenotype (%) [7]: 8%
- Population Mitotic Cells (%) [7]: 29%
- Population Normal (%) [7]: 93%
- Population Pyknosed Nuclei (%) [7]: 14%
- Population Tubulin-Different-Phenotype (%) [7]: 39%
- Total Cell Count [7]: 127
- Population Apoptotic (%) [8]: 43%
- Population Fragmented Nuclei (%) [8]: 43%
- Population Healthy Nuclei (%) [8]: 44%
- Population Hoechst High Intensity Objects (%) [8]: 8%
- Population Membrane Permeable-Phenotype (%) [8]: 15%
- Population Mitochondria Different-Phenotype (%) [8]: 5%
- Population Mitotic Cells (%) [8]: 56%
- Population Normal (%) [8]: 91%
- Population Pyknosed Nuclei (%) [8]: 11%
- Population Tubulin-Different-Phenotype (%) [8]: 46%
- Total Cell Count [8]: 147
- Population Apoptotic (%) [9]: 45%
- Population Fragmented Nuclei (%) [9]: 16%
- Population Healthy Nuclei (%) [9]: 77%
- Population Hoechst High Intensity Objects (%) [9]: 3%
- Population Membrane Permeable-Phenotype (%) [9]: 2%
- Population Mitochondria Different-Phenotype (%) [9]: 1%
- Population Mitotic Cells (%) [9]: 54%
- Population Normal (%) [9]: 96%
- Population Pyknosed Nuclei (%) [9]: 6%
- Population Tubulin-Different-Phenotype (%) [9]: 26%
- Total Cell Count [9]: 182
- Population Apoptotic (%) [10]: 57%
- Population Fragmented Nuclei (%) [10]: 41%
- Population Healthy Nuclei (%) [10]: 48%
- Population Hoechst High Intensity Objects (%) [10]: 6%
- Population Membrane Permeable-Phenotype (%) [10]: 4%
- Population Mitochondria Different-Phenotype (%) [10]: 9%
- Population Mitotic Cells (%) [10]: 42%
- Population Normal (%) [10]: 93%
- Population Pyknosed Nuclei (%) [10]: 10%
- Population Tubulin-Different-Phenotype (%) [10]: 37%
- Total Cell Count [10]: 147
- Population Apoptotic (%) [11]: 80%
- Population Fragmented Nuclei (%) [11]: 25%
- Population Healthy Nuclei (%) [11]: 65%
- Population Hoechst High Intensity Objects (%) [11]: 9%
- Population Membrane Permeable-Phenotype (%) [11]: 0%
- Population Mitochondria Different-Phenotype (%) [11]: 10%
- Population Mitotic Cells (%) [11]: 20%
- Population Normal (%) [11]: 90%
- Population Pyknosed Nuclei (%) [11]: 9%
- Population Tubulin-Different-Phenotype (%) [11]: 27%
- Total Cell Count [11]: 115
- Population Apoptotic (%) [12]: 50%
- Population Fragmented Nuclei (%) [12]: 50%
- Population Healthy Nuclei (%) [12]: 38%
- Population Hoechst High Intensity Objects (%) [12]: 5%
- Population Membrane Permeable-Phenotype (%) [12]: 16%
- Population Mitotic Cells (%) [12]: 50%
- Population Normal (%) [12]: 94%
- Population Pyknosed Nuclei (%) [12]: 10%
- Population Tubulin-Different-Phenotype (%) [12]: 51%
- Total Cell Count [12]: 155
